Molecules are shown by their SMILES. Calls of active or inactive are those of the source. The calls are words filed in the database; no cut-off is given here.

The inhibition is the relative decrease from the control value, in per cent. Usually pKb stands for the Kb on a negative log10 scale, so that one unit is a factor of ten. For orientation: EC50 means the concentration giving half of the maximal effect.

The target of test [1] is T1, C-X-C chemokine receptor type 3 (Homo sapiens) (UniProt P49682).
T1 sequence (whole entry): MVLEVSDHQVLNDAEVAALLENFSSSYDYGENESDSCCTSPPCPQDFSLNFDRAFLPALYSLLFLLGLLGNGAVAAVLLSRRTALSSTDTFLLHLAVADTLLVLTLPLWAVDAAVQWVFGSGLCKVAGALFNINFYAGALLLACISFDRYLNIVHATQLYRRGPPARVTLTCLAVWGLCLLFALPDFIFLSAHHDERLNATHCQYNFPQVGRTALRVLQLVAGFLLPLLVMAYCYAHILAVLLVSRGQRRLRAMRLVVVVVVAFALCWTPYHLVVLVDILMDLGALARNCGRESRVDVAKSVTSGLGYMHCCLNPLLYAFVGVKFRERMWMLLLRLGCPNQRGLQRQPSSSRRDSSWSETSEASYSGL
In words: Agonist activity at PK1-tagged CXCR3 (unknown origin) expressed in HEK293T cells co-expressing beta-arrestin/beta-Gal enzyme chimera assessed as beta-arrestin recruitment at 10 uM after 4 hrs by chemiluminescence based beta-galactosidase reporter gene assay. The class given is functional, cell-based. In short, it runs like this: (§1)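 PathHunter β-arrestin 2 recruitment at CXCR3 by β-gal fragment complementation, chemiluminescent read-out, compounds at 10 µM. Inhibition mode is scaled between CXCL11 50 nM (100%) and (±)-NBI-74330 10 µM (full inhibition). Agonism tested without chemokine. Mean ± S.E.M., three experiments in triplicate.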
For orientation: Activated receptors often draw arrestin, which recruitment assays turn into a signal.

In test [2] the target is T1, C-X-C chemokine receptor type 3 (Homo sapiens). In words: Agonist activity at CXCR3 (unknown origin) expressed in HEK293T cells assessed as inhibition of forskolin-mediated cAMP accumulation at 10 uM after 20 mins by BRET assay. The class given is functional, cell-based. Background: cAMP levels reflect the balance of adenylyl cyclase and phosphodiesterase activity.
The target is the same in test [3]. In words: Negative allosteric modulation of PK1-tagged CXCR3 (unknown origin) expressed in HEK293T cells co-expressing beta-arrestin/beta-Gal enzyme chimera assessed as inhibition of CXCL11-induced beta-arrestin recruitment at 10 uM after 4 hrs by chemiluminescence based beta-galactosidase reporter gene assay relative to control. The test is classed as functional, cell-based. In outline: as §1

Test [4] addresses T2, C-X-C chemokine receptor type 4 (Homo sapiens, UniProt P61073). Briefly: Negative allosteric modulation of CXCR4 (unknown origin) expressed in HEK293T cells assessed as inhibition of CXCL12-induced reduction in forskolin-mediated cAMP accumulation at 10 uM after 20 mins by BRET assay relative to control. The class given is functional, cell-based. In outline: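 CXCR4 antagonism in BRET cAMP assay, compounds at 10 µM. NetBRET expressed as percent, scaled between CXCL12 20 nM (100%) and IT1t 10 µM (0%). Mean ± S.E.M. of three experiments in triplicate.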

The target of test [5] is T1, C-X-C chemokine receptor type 3 (Homo sapiens). Briefly: Negative allosteric modulation of CXCR3 (unknown origin) expressed in HEK293T cells assessed as inhibition of CXCL11-induced reduction in forskolin-mediated cAMP accumulation at 10 uM after 20 mins by BRET assay relative to control. The class given is functional, cell-based. In outline:
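CXCR3 antagonism in whole-cell BRET cAMP assay, compounds at 10 µM. NetBRET signal expressed as percent, scaled between CXCL11 50 nM (100%) and cRAMX3 10 µM (0%). Mean ± S.E.M. of three experiments in triplicate.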

Test [6] has the same target. In words: Positive allosteric modulation of PK1-tagged CXCR3 (unknown origin) expressed in HEK293T cells co-expressing beta-arrestin/beta-Gal enzyme chimera assessed as increase in CXCL11-induced beta-arrestin recruitment at 10 uM after 4 hrs by chemiluminescence based beta-galactosidase reporter gene assay. The test is classed as functional, cell-based. In outline: as §1

Test [7] shares this target. In words: Negative allosteric modulation of CXCR3 in human PBMC assessed as inhibition of CXCL11-induced migration at 150 uM preincubated for 1 hr followed by CXCL11 addition measured after 3 hrs by flow cytometry based transwell assay relative to control. The test is classed as functional, cell-based. In short, it runs like this:
(§2)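 Human PBMCs, CXCR3 expression confirmed by flow cytometry, pre-treated with compound (30 or 150 µM) then allowed to migrate toward CXCL11 in a transwell. Cells in the lower chamber counted by flow cytometry (60 s counts). Mean ± SD of four independent experiments; unpaired t test.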
On the technique in general: In flow cytometry, cells or beads pass a laser one at a time.

Test [8] has the same target. In words: Negative allosteric modulation of CXCR3 in human PBMC assessed as inhibition of CXCL11-induced migration at 30 uM preincubated for 1 hr followed by CXCL11 addition measured after 3 hrs by flow cytometry based transwell assay relative to control. The class given is functional, cell-based. In short, it runs like this: as §2
The target is the same in test [9]. Briefly: Negative allosteric modulation of CXCR3 (unknown origin) expressed in HEK293T cells assessed as inhibition of CXCL11-induced reduction in forskolin-mediated cAMP accumulation after 20 mins by BRET assay. The test is classed as functional, cell-based. In outline: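 CXCR3 dose-response in BRET cAMP assay against CXCL11 at 50 nM, cRAMX3 as reference. Data fitted with a ternary complex allosteric model to give pKB and cooperativity α. Mean ± S.E.M., three experiments in triplicate.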

Test [10] addresses T2, C-X-C chemokine receptor type 4. Briefly: Negative allosteric modulation of CXCR4 in human CD4+ T cells assessed as inhibition of CXCL12-induced migration at 150 uM preincubated for 1 hr followed by CXCL12 addition measured after 3 hrs by flow cytometry based transwell assay relative to control. The test is classed as functional, cell-based. In short, it runs like this: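 Isolated human CD4+ T cells, CXCR4 expression checked by flow cytometry, pre-treated with compound at 150 µM, then transwell migration toward CXCL12. Migrated cells in the lower chamber counted by flow cytometry over 60 s. Mean ± SD of four independent experiments; unpaired t test.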

Test [11] has the same target. Briefly: Negative allosteric modulation of CXCR4 (unknown origin) expressed in HEK293T cells assessed as inhibition of CXCL12-induced reduction in forskolin-mediated cAMP accumulation after 20 mins by BRET assay. The class given is functional, cell-based. In outline: (§3)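 Dose-response in CXCR4 BRET cAMP assay with CXCL12 at 20 nM, IT1t as reference. Analysis uses ternary complex allosteric model; where signal-to-noise was poor, nonlinear regression with Hill slope fixed at 1 gave approximate pEC50. Three experiments in triplicate.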

For test [12], the target named is T1, C-X-C chemokine receptor type 3 (Homo sapiens). Briefly: Negative allosteric modulation of CXCR3 (unknown origin) expressed in HEK293 cell membranes assessed as inhibition of CXCL11-induced [35S]GTPgammaS binding preincubated for 30 mins followed by [35S]GTPgammaS addition measured after 30 mins. The class given is functional.
Test [13] has as its target T2, C-X-C chemokine receptor type 4. In words: Negative allosteric modulation of CXCR4 (unknown origin) expressed in HEK293 cell membranes assessed as inhibition of CXCL12-induced [35S]GTPgammaS binding preincubated for 30 mins followed by [35S]GTPgammaS addition measured after 30 mins. The test is classed as functional.
The target is the same in test [14]. In words: Positive allosteric modulation of CXCR4 (unknown origin) expressed in HEK293T cells assessed as increase in CXCL12-induced reduction in forskolin-mediated cAMP accumulation at 10 uM after 20 mins by BRET assay relative to control. Set-up: scale not given: the % may be the effect or the level left. The class given is functional, cell-based.
The target is the same in test [15]. Briefly: Agonist activity at CXCR4 (unknown origin) expressed in HEK293T cells assessed as inhibition of forskolin-mediated cAMP accumulation after 20 mins by BRET assay. The test is classed as functional, cell-based. In short, it runs like this:
as §3

The target is the same in test [16]. Briefly: Agonist activity at CXCR4 (unknown origin) expressed in HEK293T cells assessed as inhibition of forskolin-mediated cAMP accumulation at 10 uM after 20 mins by BRET assay. The test is classed as functional, cell-based. In outline:
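Agonism screen in BRET-based cAMP assay, compounds at 10 µM applied without chemokine. For CXCR4, CXCL12 at 20 nM serves as positive control. Mean of three experiments, each in triplicate.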

T2 sequence (P61073 whole entry): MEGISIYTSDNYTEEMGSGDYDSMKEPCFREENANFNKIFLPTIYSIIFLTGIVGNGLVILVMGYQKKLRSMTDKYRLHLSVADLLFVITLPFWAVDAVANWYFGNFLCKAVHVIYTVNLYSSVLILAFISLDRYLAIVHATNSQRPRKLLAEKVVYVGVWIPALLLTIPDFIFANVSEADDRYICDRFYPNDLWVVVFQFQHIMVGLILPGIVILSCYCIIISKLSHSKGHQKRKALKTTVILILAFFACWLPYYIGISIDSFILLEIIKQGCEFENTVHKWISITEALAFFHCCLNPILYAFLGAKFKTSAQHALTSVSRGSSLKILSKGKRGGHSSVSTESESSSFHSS

Consider `O=C(c1ccc(-n2cccn2)nc1)N1CCC(N(Cc2ccccc2)Cc2ccc(Cl)cc2)CC1`, for which the outcome in test [1] was inactive. Also, in [2], the inhibition result is “inactive”. Moreover, the inhibition in test [3] was no less than 20%.

`COc1ccc(CN2CCN(C(=O)c3ccc(-n4cccn4)nc3)CC2)cc1`: the inhibition in test [4] is greater than 50%; in test [5], greater than 60%; in [7], greater than 20%; in test [8], greater than 10%; in test [10], greater than 80%. For the same molecule, the result in test [6] was inactive. Besides, the figures for the pKb in test [9] and in test [11] were 6.15 and 6.09, respectively.

With `O=C(c1ccc(-n2cccn2)nc1)N1CCN(Cc2ccc(Cl)c(Cl)c2)CC1`, the inhibition is greater than 50% in [4] and greater than 80% in test [10]. Besides, the result in test [6] was inactive. For the same molecule, the pKb in test [11] stood at 6.5.

On to `CCN(CCCNC(=O)c1ccc(-n2cccn2)nc1)c1ccccc1`, for which the inhibition entry in [4] and in [5] was “inactive” throughout. For the same molecule, the pKb was determined as 8.82 in test [12] and 8.72 in test [13].

For `CCOc1ccc(-n2c(C(C)N(CC3CCN(C)CC3)C(=O)Cc3ccc(F)c(C(F)(F)F)c3)nc3ncccc3c2=O)cc1` (stereo not given), in test [5], the inhibition stood at 100%. Besides, in test [9], the pKb was 7.33.

`O=C(NC1CCN(Cc2ccc(F)c(F)c2)CC1)c1ccc(-n2cccn2)nc1`: the result in [1] was inactive. In addition, the inhibition is greater than 50% in [5], greater than 20% in test [7] and greater than 10% in test [8]. Further, the inhibition result in test [2] was “inactive”.

For the molecule `O=C(c1ccc(-n2cccn2)nc1)N1CCC(N(Cc2ccccc2)Cc2ccc(F)c(F)c2)CC1`, the result in test [1] was inactive. In test [2], the inhibition entry was “inactive”. Moreover, the inhibition in test [3] is no less than 20%.

As for `CC1(C)CN2C(CS/C(=N\C3CCCCC3)NC3CCCCC3)=CSC2=N1`, the pKb in test [11] turned out to be 8.54. Also, the Activity in [14] stood at 100%.

For the molecule `O=C(c1ccc(-n2cccn2)nc1)N1CCN(Cc2ccc(Cl)cc2)CC1`, the results for the inhibition in test [5], in test [7] and in test [8] were greater than 60%, greater than 20% and greater than 10%, respectively. The inhibition result in test [3] was “inactive”. The pKb in [9] came out at 6.35.

Regarding `O=C(c1ccc(-n2cccn2)nc1)N1CCC(NCc2ccccc2)CC1`, the outcome in test [1] and in test [6] was inactive. Also, the EC50 in test [15] was 5.89 µM. In addition, the inhibition entry in [2] was “inactive”. Further, the inhibition entry in [16] was “Active”. Moreover, in test [14], the outcome was Active.

Regarding `O=C(c1ccc(-n2cccn2)nc1)N1CCC(N(Cc2ccccc2)Cc2ccccc2)CC1`, the outcome in test [1] was inactive. Moreover, the inhibition entry in test [2] is “inactive”. In test [3], the inhibition is no less than 20%.

As to `COc1ccc(CN(Cc2ccccc2)C2CCN(C(=O)c3ccc(-n4cccn4)nc3)CC2)cc1`, the inhibition is greater than 50% in test [4], no less than 20% in test [3] and 100% in [10]. Besides, the result in [1] and in test [6] was inactive. Moreover, the inhibition result in test [2] was “inactive”. Besides, in test [11], the pKb came to 5.83.

As for `CCOc1ccc(-n2c(C(C)N(Cc3cccnc3)C(=O)Cc3ccc(F)c(C(F)(F)F)c3)nc3ncccc3c2=O)cc1` (racemic), the inhibition in test [3] amounted to 100%.

With `O=C(NCCCN(CCc1ccccc1)c1ccccc1)c1ccc(-n2cccn2)nc1`, the inhibition in test [4] was greater than 50%; in test [10] it was greater than 80%. Also, the outcome in [6] was inactive. In addition, in [11], the pKb was 6.13.

As for `O=C(NCCCN(Cc1ccccc1)c1ccccc1)c1ccc(-n2cccn2)nc1`, the inhibition is greater than 50% in test [4] and greater than 80% in test [10]. In addition, the result in test [6] was inactive. Further, the pKb in test [11] was found to be 6.04.

Consider `O=C(NC1CCN(Cc2ccc(Cl)cc2)CC1)c1ccc(-n2cccn2)nc1`, for which the result in test [1] and in test [6] was inactive. Moreover, the results for the inhibition in test [5], in test [7] and in [8] were greater than 50%, 80% and 80%, respectively. For the same molecule, the inhibition result in [2] was “inactive”. The inhibition entry in test [16] was “Active”. Moreover, in test [11], the pKb came out at 5.6.

Regarding `O=C(NCCCNc1ccccc1)c1ccc(-n2cccn2)nc1`, the EC50 in test [15] is 9.55 µM. Further, in [6], the outcome was inactive. The inhibition result in test [16] is “Active”.

With `O=C(NCCCNc1ccc(Cl)cc1)c1ccc(-n2cccn2)nc1`, the outcome in [6] was inactive. Also, the inhibition entry in test [16] was “Active”. In addition, in [11], the negative logarithm of the Kb (pKb) was determined as 4.64.

For the molecule `O=C(c1ccc(-n2cccn2)nc1)N1CCC(N(Cc2ccccc2)Cc2ccc(Cl)c(Cl)c2)CC1`, the result in test [1] was inactive. Moreover, the inhibition was greater than 50% in test [5], greater than 20% in test [7] and greater than 10% in test [8]. In addition, the inhibition result in test [2] was “inactive”.
